Measurements from ChEMBL document CHEMBL3751702, “Comprehensive Analysis of Structure-Activity Relationships of α-Ketoheterocycles as sn-1-Diacylglycerol Lipase α Inhibitors” (J Med Chem, 2015).

Biological target: T1, Diacylglycerol lipase-alpha (Homo sapiens, UniProt Q9Y4D2)
T1 sequence (Q9Y4D2 whole entry): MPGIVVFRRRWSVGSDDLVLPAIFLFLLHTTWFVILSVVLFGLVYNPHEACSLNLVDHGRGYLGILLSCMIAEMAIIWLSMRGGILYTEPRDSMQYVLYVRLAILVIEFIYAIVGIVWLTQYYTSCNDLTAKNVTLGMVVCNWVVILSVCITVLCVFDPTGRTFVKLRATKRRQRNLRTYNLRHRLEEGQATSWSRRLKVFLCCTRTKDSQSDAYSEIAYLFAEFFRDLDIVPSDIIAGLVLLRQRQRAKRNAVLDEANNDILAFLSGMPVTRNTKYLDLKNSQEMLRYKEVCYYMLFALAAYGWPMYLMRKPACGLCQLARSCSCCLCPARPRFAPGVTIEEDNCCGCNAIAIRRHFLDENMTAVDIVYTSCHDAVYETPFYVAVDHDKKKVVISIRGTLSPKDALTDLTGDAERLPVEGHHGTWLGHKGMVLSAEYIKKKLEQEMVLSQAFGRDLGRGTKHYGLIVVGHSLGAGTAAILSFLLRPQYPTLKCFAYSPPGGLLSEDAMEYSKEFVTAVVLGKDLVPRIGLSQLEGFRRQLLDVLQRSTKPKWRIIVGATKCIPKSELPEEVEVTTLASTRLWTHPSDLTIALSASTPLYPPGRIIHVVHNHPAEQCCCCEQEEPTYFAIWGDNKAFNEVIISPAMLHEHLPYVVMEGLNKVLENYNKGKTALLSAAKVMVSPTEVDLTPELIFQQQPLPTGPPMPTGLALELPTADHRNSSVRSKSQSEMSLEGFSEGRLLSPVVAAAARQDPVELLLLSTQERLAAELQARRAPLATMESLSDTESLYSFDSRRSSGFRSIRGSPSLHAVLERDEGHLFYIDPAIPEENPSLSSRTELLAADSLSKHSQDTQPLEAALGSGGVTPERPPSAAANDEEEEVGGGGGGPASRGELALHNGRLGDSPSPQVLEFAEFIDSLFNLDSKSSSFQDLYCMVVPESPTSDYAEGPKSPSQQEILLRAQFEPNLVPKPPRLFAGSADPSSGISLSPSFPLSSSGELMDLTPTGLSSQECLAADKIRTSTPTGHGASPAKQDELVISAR
Experiment: Inhibition of full-length human DAGLalpha expressed in HEK293T cell membranes using para-nitrophenylbutyrate by colorimetric assay
Format: cell-based, HEK-293T
How it was run: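 Membranes from HEK293T cells transiently transfected with full-length human DAGL-α (pcDNA3.1; PEI transfection, harvested at 72 h), diluted to 0.05 μg/μL final protein in 50 mM HEPES pH 7.2. Screen at 10 μM in duplicate; dose response by 10-fold serial dilution.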

| Compound | IC50 [µM] | pIC50 (hek-293t) |
| --- | --- | --- |
| O=C(CCCCCCc1ccccc1)c1ncc(-c2ccccc2)o1 | > 10 | – |
| O=C(CCCCCCc1ccccc1)c1nnc(-c2ccccc2)o1 | > 10 | – |
| O=C(CCCCCCc1ccccc1)c1nnc(-c2ccccn2)o1 | > 10 | – |
| O=C(CCCCCCCc1ccccc1)c1nc2ncccc2o1 | 0.0468 | – |
| O=C(CCCCCCc1ccccc1)c1nnc(-c2ccncc2)o1 | > 10 | – |
| CCCCCCCCCCCCCCCC(=O)c1nc2ncccc2o1 | 0.0646 | – |
| CCCCCCCCCCCCCC(=O)c1nc2ncccc2o1 | 0.0741 | – |
| CCCCCCCCCC(=O)c1nc2ncccc2o1 | 0.0741 | – |
| CCCCCC(=O)c1nc2ncccc2o1 | > 10 | – |
| CC(=O)c1nc2ncccc2o1 | > 10 | – |
| O=C(CCCCCCCCc1ccccc1)c1nc2ncccc2o1 | 0.00363 | – |
| CN(C)C(=O)c1cnc(C(=O)CCCCCCc2ccccc2)o1 | > 10 | – |
| CC(=O)c1cnc(C(=O)CCCCCCc2ccccc2)o1 | > 10 | – |
| CNC(=O)c1cnc(C(=O)CCCCCCc2ccccc2)o1 | > 10 | – |
| CSc1cnc(C(=O)CCCCCCc2ccccc2)o1 | > 10 | – |
| O=C(CCCCCCc1ccccc1)c1ncco1 | > 10 | – |
| COc1ccc(-c2cnc(C(=O)CCCCCCc3ccccc3)o2)cc1 | > 10 | – |
| O=C(CCCCCCc1ccccc1)c1ncc(-c2ccc(C(=O)C(F)(F)F)cc2)o1 | > 10 | – |
| Cc1ccc(-c2cnc(C(=O)CCCCCCc3ccccc3)o2)nc1 | > 10 | – |
| O=C(CCCCCCc1ccccc1)c1ncc(C(=O)C(F)(F)F)o1 | 1.82 | – |
| O=C(CCCCCCc1ccccc1)c1ncc(Cl)o1 | > 10 | – |
| O=Cc1cnc(C(=O)CCCCCCc2ccccc2)o1 | > 10 | – |

| Compound | IC50 [µM] | pIC50 (hek-293t) |
| --- | --- | --- |
| N#Cc1cnc(C(=O)CCCCCCc2ccccc2)o1 | > 10 | – |
| COC(=O)c1cnc(C(=O)CCCCCCc2ccccc2)o1 | > 10 | – |
| Cc1cnc(C(=O)CCCCCCc2ccccc2)o1 | > 10 | – |
| O=C(CCCCCCc1ccccc1)c1ncc(-c2ccc(F)cc2)o1 | > 10 | – |
| O=C(CCCCCCc1ccccc1)c1ncc(-c2ccccc2F)o1 | > 10 | – |
| CCCCCCCC(=O)c1nc2ncccc2o1 | 0.631 | – |
| CCCCCCCCCCCC(=O)c1nc2ncccc2o1 | 0.0309 | – |
| O=C(CCCc1ccccc1)c1nc2ncccc2o1 | 2.24 | – |
| CCCCCCCC/C=C\CCCCCCCC(=O)c1nc2ncccc2o1 | 0.0263 | – |
| O=C(CCCCCCc1ccccc1)c1nnc(-c2cccnc2)o1 | > 10 | – |
| O=C(CCCCCCc1ccccc1)c1nc2ncccc2o1 | 0.525 | – |
| O=C(CCCCCCc1ccccc1)c1ncc(Br)o1 | > 10 | – |
| O=C(CCCCCCc1ccccc1)c1ncc(C(F)(F)F)o1 | > 10 | – |
| CS(=O)(=O)c1cnc(C(=O)CCCCCCc2ccccc2)o1 | > 10 | – |
| O=C(CCCCCc1ccccc1)c1nc2cccc(F)c2o1 | > 10 | – |
| CC(C)(C)C(=O)c1coc(C(=O)CCCCCCc2ccccc2)n1 | 0.479 | – |
| O=C(CCCCCCc1ccccc1)c1nnc(-c2ccccc2)s1 | > 10 | – |
| O=C(CCCCCCc1ccccc1)c1ncc(-c2ccc(C(F)(F)F)cn2)o1 | > 10 | – |
| CS(=O)(=O)c1coc(C(=O)CCCCCCc2ccccc2)n1 | 0.389 | – |
| O=C(CCCCCc1ccccc1)c1nc2ccc(F)cc2o1 | 0.708 | – |
| O=C(CCCCCc1ccccc1)c1nc2cc([N+](=O)[O-])ccc2o1 | 0.891 | – |
| O=C(CCCCCc1ccccc1)c1nc2ccc([N+](=O)[O-])cc2o1 | 0.0871 | – |

| Compound | IC50 [µM] | pIC50 (hek-293t) |
| --- | --- | --- |
| O=C(CCCCCc1ccccc1)c1nc2ccc(Br)cc2o1 | 5.89 | – |
| O=C(CCCCCCc1ccccc1)c1nnc(-c2ccccc2)[nH]1 | > 10 | – |
| C=CCCCCCCCC(=O)c1nc2ncccc2o1 | 0.55 | – |
| COc1cnc(C(=O)CCCCCCc2ccccc2)o1 | > 10 | – |
| O=C(CCc1ccccc1)c1nc2ncccc2o1 | 18.2 | – |
| COc1ccc(-c2cnc(C(=O)CCCCCCc3ccccc3)o2)nc1 | > 10 | – |
| O=C(CCCCCc1ccccc1)c1nc2cccc(Br)c2o1 | > 10 | – |
| O=C(CCCCCCc1ccccc1)c1ncc(-c2cccc(F)c2)o1 | > 10 | – |
| CCCCC(=O)c1nc2ncccc2o1 | > 10 | – |
| O=C(CCCCCCc1ccccc1)c1nnc(-c2ccco2)o1 | > 10 | – |
| O=C(CCCCCCc1ccccc1)c1nnc(-c2cccs2)s1 | > 10 | – |
| O=C(CCCCCCc1ccccc1)c1nc(Br)co1 | > 10 | – |
| O=C(CCCCCCc1ccccc1)c1ncno1 | > 10 | – |
| COC(=O)c1nnc(C(=O)CCCCCCc2ccccc2)s1 | > 10 | – |
| Cn1nnnc1C(=O)CCCCCCc1ccccc1 | > 10 | – |
| O=C(CCCCCCc1ccccc1)c1cccnn1 | > 10 | – |
| O=C(CCCCCCc1ccccc1)c1nnn[nH]1 | > 10 | < 5 |
| O=C(CCCCCCc1ccccc1)c1nc(-c2ccccc2)co1 | 8.71 | – |
| CNC(=O)c1coc(C(=O)CCCCCCc2ccccc2)n1 | > 10 | – |
| O=Cc1coc(C(=O)CCCCCCc2ccccc2)n1 | 1.51 | – |
| CSc1coc(C(=O)CCCCCCc2ccccc2)n1 | > 10 | – |
| O=C(CCCCCCc1ccccc1)c1nc(C(=O)C(F)(F)F)co1 | 0.123 | – |

| Compound | IC50 [µM] | pIC50 (hek-293t) |
| --- | --- | --- |
| COC(=O)c1coc(C(=O)CCCCCCc2ccccc2)n1 | 0.631 | – |
| O=C(CCCCCCc1ccccc1)c1nc(-c2ccccn2)co1 | > 10 | – |
| CC(=O)c1coc(C(=O)CCCCCCc2ccccc2)n1 | 0.123 | – |
| O=C(CCCCCCc1ccccc1)c1nc(C(F)(F)F)co1 | 0.214 | – |
| O=C(CCCCCCc1ccccc1)c1nc(I)co1 | 2.34 | – |
| Cc1coc(C(=O)CCCCCCc2ccccc2)n1 | > 10 | – |
| N#Cc1coc(C(=O)CCCCCCc2ccccc2)n1 | 0.575 | – |
| O=C(CCCCCCc1ccccc1)c1nc(Cl)co1 | 2.4 | – |
| CN(C)C(=O)c1coc(C(=O)CCCCCCc2ccccc2)n1 | 3.39 | – |
| O=C(CCCCc1ccccc1)c1nc2ncccc2o1 | 0.204 | – |
| O=C(CCCCCCc1ccccc1)c1nc(-c2cccs2)no1 | 1.95 | – |
| O=C(O)c1cccc(-c2noc(C(=O)CCCCCCc3ccccc3)n2)n1 | > 10 | – |
| Cn1nnc(C(=O)CCCCCCc2ccccc2)n1 | > 10 | – |
| O=C(CCCCCCc1ccccc1)c1nnn(-c2ccccn2)n1 | > 10 | – |
| O=C(CCCCCCc1ccccc1)c1nnco1 | 2.69 | – |
| COC(=O)c1nc(C(=O)CCCCCCc2ccccc2)no1 | > 10 | – |
| O=C(CCCCCCc1ccccc1)c1ncc(-c2ccccn2)s1 | > 10 | – |
| COC(=O)c1nnc(C(=O)CCCCCCc2ccccc2)[nH]1 | > 10 | – |
| O=C(CCCCCCc1ccccc1)c1nnn(-c2ccco2)n1 | > 10 | – |
| O=C(CCCCCCc1ccccc1)c1noc(-c2ccccn2)n1 | > 10 | – |
| O=C(CCCCCCc1ccccc1)c1noc(-c2cccs2)n1 | > 10 | – |
| O=C(CCCCCCc1ccccc1)c1nc(-c2ccccn2)no1 | 2.75 | – |

| Compound | IC50 [µM] | pIC50 (hek-293t) |
| --- | --- | --- |
| O=C(CCCCCCc1ccccc1)c1nc(-c2ccco2)no1 | 0.933 | – |
| N#Cc1cccc(-c2noc(C(=O)CCCCCCc3ccccc3)n2)n1 | 1.05 | – |
| O=C(CCCCCCc1ccccc1)c1ncc(-c2ccco2)s1 | > 10 | – |
| O=C(CCCCCCc1ccccc1)c1nnc(-c2ccco2)[nH]1 | > 10 | – |
| O=C(CCCCCCc1ccccc1)c1nnc(-c2cccs2)[nH]1 | > 10 | – |
| O=C(CCCCCCc1ccccc1)c1ccc(-c2ccccn2)nn1 | > 10 | – |
| O=C(CCCCCCc1ccccc1)c1nncs1 | > 10 | – |
| O=C(CCCCCCc1ccccc1)c1nnc(-c2ccccn2)s1 | > 10 | – |
| O=C(CCCCCCc1ccccc1)c1ccc(-c2cccs2)nn1 | > 10 | – |
| O=C(CCCCCCc1ccccc1)c1nnc[nH]1 | > 10 | – |
| O=C(CCCCCCc1ccccc1)c1nc(-c2cccc(I)n2)no1 | > 10 | – |
| O=C(CCCCCCc1ccccc1)c1ccc(-c2ccco2)nn1 | > 10 | – |
| O=C(CCCCCCc1ccccc1)c1noc(-c2ccco2)n1 | > 10 | – |
| O=C(CCCCCCc1ccccc1)c1nnn(-c2cccs2)n1 | > 10 | – |
| O=C(CCCCCCc1ccccc1)c1nnc(-c2ccccn2)[nH]1 | > 10 | – |
| O=C(CCCCCCc1ccccc1)c1ncc(-c2cccs2)s1 | > 10 | – |
| COC(=O)c1cccc(-c2noc(C(=O)CCCCCCc3ccccc3)n2)n1 | > 10 | – |
| O=C(CCCCCCc1ccccc1)c1nc(-c2cccc(Cl)n2)no1 | > 10 | – |
| O=C(CCCCCCc1ccccc1)c1nc(-c2cccc(Br)n2)no1 | 2.04 | – |
| O=C(CCCCCCc1ccccc1)c1nc(-c2ccncc2)co1 | > 10 | – |
| O=C(CCCCCCc1ccccc1)c1nnc(-c2ccco2)s1 | > 10 | – |
| COc1coc(C(=O)CCCCCCc2ccccc2)n1 | > 10 | – |
